ChEMBL document CHEMBL1149288, “Effects of substitution on the pyrrole N atom in derivatives of tetrahydronaltrindole, tetrahydrooxymorphindole, and a related 4,5-epoxyphenylpyrrolomorphinan” (J Med Chem, 2004)
Activity calls are given as the source filed them. The rule behind the calls is not given here.

Columns and labels:
Mu-type opioid receptor [1] = molecular target: T1, Mu-type opioid receptor (Homo sapiens, UniProt P35372); assay: Displacement of [3H]DAMGO from human recombinant mu opioid receptor expressed in CHO cells; assay type: cell-based
T1 sequence (P35372 whole entry): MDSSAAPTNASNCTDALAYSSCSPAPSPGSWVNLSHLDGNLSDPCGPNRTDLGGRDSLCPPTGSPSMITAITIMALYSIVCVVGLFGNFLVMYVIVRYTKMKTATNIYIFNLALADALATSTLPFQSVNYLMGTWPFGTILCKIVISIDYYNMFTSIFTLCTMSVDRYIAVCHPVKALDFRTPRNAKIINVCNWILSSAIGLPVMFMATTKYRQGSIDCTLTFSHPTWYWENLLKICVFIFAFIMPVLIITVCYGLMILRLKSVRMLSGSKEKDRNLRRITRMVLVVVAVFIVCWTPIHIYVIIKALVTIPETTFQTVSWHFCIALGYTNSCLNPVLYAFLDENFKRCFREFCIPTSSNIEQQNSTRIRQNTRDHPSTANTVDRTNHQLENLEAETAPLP
Outline: (§1)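 Radioligand displacement was run on human recombinant receptors expressed in CHO cells. The labels were [3H]DAMGO for MOR and [3H]U69593 for KOR. Values are the mean of two experiments, each in triplicate.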

[2] = molecular target: T2, Kappa-type opioid receptor (Homo sapiens, UniProt P41145); assay: Activity at human recombinant kappa opioid receptor expressed in CHO cells by [35S]GTPgammaS binding assay; assay type: functional, cell-based
T2 sequence (P41145 whole entry): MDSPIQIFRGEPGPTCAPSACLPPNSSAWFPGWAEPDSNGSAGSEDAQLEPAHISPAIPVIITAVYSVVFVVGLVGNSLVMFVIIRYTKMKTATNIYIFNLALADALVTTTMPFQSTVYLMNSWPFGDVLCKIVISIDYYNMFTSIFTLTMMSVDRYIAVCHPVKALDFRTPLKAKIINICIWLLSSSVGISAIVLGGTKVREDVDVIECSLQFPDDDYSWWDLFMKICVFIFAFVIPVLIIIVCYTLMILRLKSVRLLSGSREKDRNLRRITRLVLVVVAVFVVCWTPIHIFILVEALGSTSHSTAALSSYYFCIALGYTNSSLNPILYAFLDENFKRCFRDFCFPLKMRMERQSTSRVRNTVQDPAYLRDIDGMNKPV
Outline: (§2)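 Human recombinant opioid receptors expressed in CHO cells. Agonist-stimulated [35S]GTPγS binding was measured and efficacy was referenced to DAMGO (MOR) or U69593 (KOR). Values are means of five or six experiments.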

[3] = molecular target: T2, Kappa-type opioid receptor; assay: Displacement of [3H]U-69593 from human recombinant kappa opioid receptor expressed in CHO cells; assay type: cell-based; outline: as §1
Mus musculus [4] = species on record: Mus musculus; assay: Reversal of 1'-benzyl-6,7-didehydro-3,14-dihydroxy-4,5alpha-epoxy-17-methyl-4',5',6',7'-tetrahydroindolo[2',3':6,7]morphinan-induced antinociceptive activity in mouse; assay type: functional
Mu-type opioid receptor [5] = molecular target: T1, Mu-type opioid receptor; assay: Activity at human recombinant mu opioid receptor expressed in CHO cells by [35S]GTP-gamma-S binding assay; assay type: functional, cell-based; outline: as §2
[6] = molecular target: T2, Kappa-type opioid receptor; assay: Activity at human recombinant kappa opioid receptor expressed in CHO cells by [35S]GTP-gamma-S binding assay relative to U69593; assay type: functional, cell-based; outline: as §2
Mu-type opioid receptor [7] = molecular target: T1, Mu-type opioid receptor; assay: Activity at human recombinant mu opioid receptor expressed in CHO cells by [35S]GTPgammaS binding assay relative to DAMGO; assay type: functional, cell-based; outline: as §2
[8] = molecular target: T3, Delta-type opioid receptor (Homo sapiens, UniProt P41143); conditions: CHO
T3 sequence (P41143 whole entry): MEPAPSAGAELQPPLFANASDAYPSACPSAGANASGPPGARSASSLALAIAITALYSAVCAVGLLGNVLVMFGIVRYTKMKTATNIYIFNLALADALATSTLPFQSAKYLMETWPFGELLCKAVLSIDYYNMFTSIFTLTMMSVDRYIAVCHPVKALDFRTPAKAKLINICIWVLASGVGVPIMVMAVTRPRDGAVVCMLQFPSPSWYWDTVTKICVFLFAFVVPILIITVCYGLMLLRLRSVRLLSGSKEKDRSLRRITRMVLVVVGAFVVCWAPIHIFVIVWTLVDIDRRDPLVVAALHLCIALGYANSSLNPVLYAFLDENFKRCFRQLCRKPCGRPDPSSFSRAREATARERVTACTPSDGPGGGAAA

[9] = molecular target: T3, Delta-type opioid receptor; assay: Displacement of [3H]Cl-DPDPE from human recombinant delta opioid receptor expressed in CHO cells; assay type: cell-based
Rattus norvegicus = assay: Prevention of SNC80-induced convulsions in Sprague-Dawley rat at 10 mg/kg, sc administered 20 mins before SNC80; assay type: functional, organism-based; design: dose 10 mg/kg
Outline: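 The test compound was given at 10 mg/kg sc 20 min before SNC80 (32 mg/kg), and prevention of SNC80-mediated convulsions was scored.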

Mus musculus [10] = assay: Antagonism of SNC80-induced antinociceptive effect in mouse assessed by phenylquinone-induced abdominal stretch assay at 10 mg/kg, sc; assay type: functional, Abdomen; design: scale not given: the % may be the effect or the level left; conditions: route subcutaneous
Outline: (§3)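 Mouse phenylquinone (PPQ) abdominal stretch assay. The test compound was given sc, and its antagonism of SNC80-induced antinociception was scored as percent antagonism of the agonist effect.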

Mus musculus [11] = assay: Antagonism of SNC80-induced antinociceptive effect in mouse assessed by phenylquinone-induced abdominal stretch assay at 3 mg/kg, sc; assay type: functional, Abdomen; design: scale not given: the % may be the effect or the level left; conditions: route subcutaneous; outline: as §3
Mus musculus [12] = assay: Antagonism of 1'-benzyl-6,7-didehydro-3,14-dihydroxy-4,5alpha-epoxy-17-methyl-4',5',6',7'-tetrahydroindolo[2',3':6,7]morphinan-induced antinociceptive activity in mouse at 30 mg/kg, sc; assay type: functional; design: scale not given: the % may be the effect or the level left; conditions: route subcutaneous
Mus musculus [13] = assay: Antagonism of SNC80-induced antinociceptive effect in mouse assessed by phenylquinone-induced abdominal stretch assay at 1 mg/kg, sc; assay type: functional, Abdomen; design: scale not given: the % may be the effect or the level left; conditions: route subcutaneous; outline: as §3
Mus musculus [14] = assay: Reversal of SNC80-induced antinociceptive effect in mouse assessed by phenylquinone-induced abdominal stretch assay at […], icv administered 24 hrs before SNC80; assay type: functional, Abdomen
Mus musculus [15] = assay: Antinociceptive activity in sc dosed mouse; assay type: functional
Outline: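 Antinociception was measured in the mouse PPQ-induced abdominal stretch assay after sc dosing.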

Mus musculus [16] = assay: Antagonism of SNC80-induced antinociceptive effect in sc dosed mouse assessed by phenylquinone-induced abdominal stretch assay; assay type: functional, organism-based; conditions: Abdomen; outline: as §3

Oc1ccc2c3c1O[C@H]1c4c(c5c(n4CC4CC4)CCCC5)C[C@@]4(O)C(C2)N(CC2CC2)CC[C@]314
Ki (Mu-type opioid receptor [1]): 2.52 nM
Ke [2]: 11.8 nM
Ki [3]: 2.51 nM

O=C1CC[C@@]2(O)[C@H]3Cc4ccc(O)c5c4[C@@]2(CCN3CC2CC2)[C@H]1O5 [NALTREXONE]
AD50 (Mus musculus [4]): 0.02 mg/kg

CCn1c2c(c3c1[C@@H]1Oc4c(O)ccc5c4[C@@]14CCN(C)C(C5)[C@]4(O)C3)CCCC2
Ki (Mu-type opioid receptor [1]): 25.8 nM
EC50 (Mu-type opioid receptor [5]): 175 nM
Activity [6]: 66%
EC50 [2]: 98.2 nM
Activity (Mu-type opioid receptor [7]): 41%
Ki [3]: 168 nM

Cn1cc(-c2ccccc2)c2c1[C@@H]1Oc3c(O)ccc4c3[C@@]13CCN(CC1CC1)C(C4)[C@]3(O)C2
Ki (Mu-type opioid receptor [1]): 7.6 nM
Ke (Mu-type opioid receptor [5]): 4.04 nM
Ke [8]: 0.62 nM
Ki [9]: 3.35 nM
Ke [2]: 34.1 nM
Ki [3]: 18.5 nM

Oc1ccc2c3c1O[C@H]1c4c(c5c(n4CC4CCCCC4)CCCC5)C[C@@]4(O)C(C2)N(CC2CC2)CC[C@]314
Ki (Mu-type opioid receptor [1]): 18.5 nM
Ke (Mu-type opioid receptor [5]): 11.6 nM
Activity [6]: 84%
EC50 [2]: 54.3 nM
Ki [3]: 24.9 nM

Oc1ccc2c3c1O[C@H]1c4c(c5c(n4Cc4ccccc4)CCCC5)C[C@@]4(O)C(C2)N(CC2CC2)CC[C@]314
Ki (Mu-type opioid receptor [1]): 5.39 nM
Ke (Mu-type opioid receptor [5]): 8.13 nM
Ke [8]: 2.23 nM
Activity (Rattus norvegicus): Active
Ki [9]: 2.94 nM
Activity (Mus musculus [10]): 54%
Activity (Mus musculus [11]): 54%
Ke [2]: 49.8 nM
Ki [3]: 6.29 nM

Oc1ccc2c3c1O[C@H]1c4[nH]c5ccccc5c4C[C@@]4(O)[C@@H](C2)N(CC2CC2)CC[C@]314 [NALTRINDOLE]
Activity (Mus musculus [12]): 40%

CN1CC[C@]23c4c5ccc(O)c4O[C@H]2c2c(c4c(n2CC2CCCCC2)CCCC4)C[C@@]3(O)C1C5
Ki (Mu-type opioid receptor [1]): 17.9 nM
EC50 (Mu-type opioid receptor [5]): 130 nM
Activity [6]: 85%
EC50 [2]: 153 nM
Activity (Mu-type opioid receptor [7]): 57%
Ki [3]: 262 nM

Oc1ccc2c3c1O[C@H]1c4c(c5c(n4CCc4ccccc4)CCCC5)C[C@@]4(O)C(C2)N(CC2CC2)CC[C@]314
Ki (Mu-type opioid receptor [1]): 7.46 nM
Ke (Mu-type opioid receptor [5]): 5.66 nM
Activity [6]: 76%
EC50 [2]: 13.8 nM

CN1CC[C@]23c4c5ccc(O)c4O[C@H]2c2c(c4c(n2CCc2ccccc2)CCCC4)C[C@@]3(O)C1C5
Ki (Mu-type opioid receptor [1]): 15.4 nM
EC50 (Mu-type opioid receptor [5]): 175 nM
Activity [6]: 76%
EC50 [2]: 131 nM
Activity (Mu-type opioid receptor [7]): 71%
Ki [3]: 163 nM

CCn1cc(-c2ccccc2)c2c1[C@@H]1Oc3c(O)ccc4c3[C@@]13CCN(CC1CC1)C(C4)[C@]3(O)C2
Ki (Mu-type opioid receptor [1]): 8.75 nM
Ke (Mu-type opioid receptor [5]): 10.7 nM
Ke [8]: 0.72 nM
Ki [9]: 2.95 nM
Ke [2]: 44 nM
Ki [3]: 24.3 nM

Oc1ccc2c3c1O[C@H]1c4c(c5ccccc5n4Cc4ccccc4)C[C@@]4(O)C(C2)N(CC2CC2)CC[C@]314
Activity (Mus musculus [13]): 57%

CN1CC[C@]23c4c5ccc(O)c4O[C@H]2c2c(c4c(n2Cc2ccccc2)CCCC4)C[C@@]3(O)C1C5
Ki (Mu-type opioid receptor [1]): 88.9 nM
EC50 (Mu-type opioid receptor [5]): 732 nM
Activity (Mus musculus [14]): >50%
Activity [6]: 43%
ED50 (Mus musculus [15]): 5.1 mg/kg
EC50 [2]: 1750 nM
Activity (Mu-type opioid receptor [7]): 44%
Activity (Mus musculus [16]): inactive
Ki [3]: 289 nM

CCn1c2c(c3c1[C@@H]1Oc4c(O)ccc5c4[C@@]14CCN(CC1CC1)C(C5)[C@]4(O)C3)CCCC2
Ki (Mu-type opioid receptor [1]): 5.06 nM
Ke (Mu-type opioid receptor [5]): 5.32 nM
Activity [6]: 63%
EC50 [2]: 14.3 nM
Ki [3]: 7.38 nM

CN1CC[C@]23c4c5ccc(O)c4O[C@H]2c2c(c4c(n2C)CCCC4)C[C@@]3(O)C1C5
EC50 (Mu-type opioid receptor [5]): 222 nM
Activity [6]: 69%
EC50 [2]: 97.2 nM
Activity (Mu-type opioid receptor [7]): 39%
Ki [3]: 89.1 nM

Cn1c2c(c3c1[C@@H]1Oc4c(O)ccc5c4[C@@]14CCN(CC1CC1)[C@H](C5)[C@]4(O)C3)CCCC2
Ki (Mu-type opioid receptor [1]): 5.76 nM
Ke (Mu-type opioid receptor [5]): 4.3 nM
Ke [2]: 12.2 nM
Ki [3]: 4.11 nM
